Laboratory results as given in ChEMBL document CHEMBL4138308, “Simultaneous Targeting of RGD-Integrins and Dual Murine Double Minute Proteins in Glioblastoma Multiforme” (J Med Chem, 2018).
pIC50: −log10 of the molar value.

Experiments:
Integrin alpha-V/beta-3 = Integrin alpha-V/beta-3 (Homo sapiens, UniProt P05106+P06756); test: Inhibition of vitronectin binding to human alphaVbeta3 integrin after 1 hr by ELISA; format: protein-complex assay
Method in brief: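 Plates coated overnight at 4 °C with vitronectin 1.0 μg/mL in carbonate buffer pH 9.6, blocked 1 h with TSB (Ca2+, Mg2+, Mn2+, 1% BSA). Soluble human αvβ3 (final 1.0 μg/mL) with inhibitor (final 0.128–400 nM) 1 h at room temperature; detection by anti-CD51/61 then peroxidase secondary, absorbance 405 nm. Duplicates; IC50 from curve inflection point; internal standard per plate.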

Integrin alpha-5/beta-1 = Integrin alpha-5/beta-1 (Homo sapiens, UniProt P05556+P08648); test: Inhibition of fibronectin binding to soluble alpha5beta1 integrin (unknown origin) after 1 hr by ELISA; format: protein-complex assay
Integrin alpha-5/beta-1, sequence (P05556 21-798 limits assumed): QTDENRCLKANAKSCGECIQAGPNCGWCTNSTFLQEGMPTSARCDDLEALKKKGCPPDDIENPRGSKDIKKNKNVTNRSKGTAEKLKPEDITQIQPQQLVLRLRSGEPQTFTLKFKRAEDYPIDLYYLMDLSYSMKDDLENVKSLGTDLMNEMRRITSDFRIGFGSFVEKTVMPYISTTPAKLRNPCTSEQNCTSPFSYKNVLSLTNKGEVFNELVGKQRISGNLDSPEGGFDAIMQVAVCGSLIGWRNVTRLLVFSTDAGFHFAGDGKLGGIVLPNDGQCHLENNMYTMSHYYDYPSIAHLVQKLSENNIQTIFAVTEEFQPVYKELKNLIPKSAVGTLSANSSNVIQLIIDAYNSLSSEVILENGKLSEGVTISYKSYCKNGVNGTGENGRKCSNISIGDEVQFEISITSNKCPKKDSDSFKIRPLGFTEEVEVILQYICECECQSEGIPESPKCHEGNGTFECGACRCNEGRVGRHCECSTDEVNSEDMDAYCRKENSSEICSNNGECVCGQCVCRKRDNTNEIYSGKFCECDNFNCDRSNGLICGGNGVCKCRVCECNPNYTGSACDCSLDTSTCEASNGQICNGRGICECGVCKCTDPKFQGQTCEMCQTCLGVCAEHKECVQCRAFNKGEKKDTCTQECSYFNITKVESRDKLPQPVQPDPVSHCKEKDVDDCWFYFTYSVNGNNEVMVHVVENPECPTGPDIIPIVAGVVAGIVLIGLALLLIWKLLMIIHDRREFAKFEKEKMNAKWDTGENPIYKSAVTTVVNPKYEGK
Integrin alpha-5/beta-1, sequence (P08648 42-894 limits assumed): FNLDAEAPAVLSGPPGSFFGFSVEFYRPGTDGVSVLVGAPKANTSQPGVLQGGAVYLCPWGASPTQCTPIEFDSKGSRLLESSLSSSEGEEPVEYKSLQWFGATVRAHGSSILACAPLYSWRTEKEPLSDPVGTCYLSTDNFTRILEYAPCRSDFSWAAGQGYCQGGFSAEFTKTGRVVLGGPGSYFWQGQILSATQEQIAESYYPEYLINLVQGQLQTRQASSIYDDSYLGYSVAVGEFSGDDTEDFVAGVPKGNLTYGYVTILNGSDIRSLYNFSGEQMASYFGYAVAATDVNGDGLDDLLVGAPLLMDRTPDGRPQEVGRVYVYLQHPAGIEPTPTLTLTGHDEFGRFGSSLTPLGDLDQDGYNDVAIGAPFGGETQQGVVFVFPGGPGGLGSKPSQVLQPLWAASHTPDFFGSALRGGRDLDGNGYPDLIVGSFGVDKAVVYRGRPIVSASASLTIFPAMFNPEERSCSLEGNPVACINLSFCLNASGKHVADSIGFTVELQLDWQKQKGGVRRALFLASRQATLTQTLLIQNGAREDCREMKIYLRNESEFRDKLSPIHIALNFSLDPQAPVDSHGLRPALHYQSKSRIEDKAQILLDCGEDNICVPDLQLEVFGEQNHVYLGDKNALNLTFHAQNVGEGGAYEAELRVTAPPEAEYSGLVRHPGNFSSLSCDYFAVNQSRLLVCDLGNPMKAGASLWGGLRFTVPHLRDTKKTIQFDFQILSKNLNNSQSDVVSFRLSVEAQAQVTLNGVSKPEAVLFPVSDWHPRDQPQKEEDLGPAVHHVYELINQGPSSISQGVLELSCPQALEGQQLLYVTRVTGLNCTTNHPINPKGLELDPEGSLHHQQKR
Integrin alpha-5/beta-1, sequence (P08648 895-1049 limits assumed): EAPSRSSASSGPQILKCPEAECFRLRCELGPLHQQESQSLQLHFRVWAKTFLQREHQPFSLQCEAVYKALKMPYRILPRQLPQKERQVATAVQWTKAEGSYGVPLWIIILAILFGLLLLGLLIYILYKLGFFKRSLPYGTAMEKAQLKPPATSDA

Protein Mdm4 = target: T1, Protein Mdm4 (Homo sapiens, UniProt O15151); test: Displacement of p53 from MDM4 in human SHSY-5Y cells incubated for 10 mins by sandwich ELISA method; format: cell-based
T1 sequence (O15151 whole entry): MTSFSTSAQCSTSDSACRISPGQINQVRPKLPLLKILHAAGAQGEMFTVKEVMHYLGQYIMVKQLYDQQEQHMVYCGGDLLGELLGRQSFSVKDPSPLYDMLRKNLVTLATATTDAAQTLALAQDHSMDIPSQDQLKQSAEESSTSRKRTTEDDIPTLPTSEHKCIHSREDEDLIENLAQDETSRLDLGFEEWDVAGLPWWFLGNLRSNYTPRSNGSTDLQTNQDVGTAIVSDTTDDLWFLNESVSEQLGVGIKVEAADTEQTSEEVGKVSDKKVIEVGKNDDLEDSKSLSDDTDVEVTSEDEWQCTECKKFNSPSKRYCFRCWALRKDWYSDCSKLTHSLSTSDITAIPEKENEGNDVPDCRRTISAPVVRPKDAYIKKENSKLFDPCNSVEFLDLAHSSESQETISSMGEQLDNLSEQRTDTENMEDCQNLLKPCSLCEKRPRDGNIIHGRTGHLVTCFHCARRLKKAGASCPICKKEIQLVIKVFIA

[1] = target: E3 ubiquitin-protein ligase Mdm2 (Homo sapiens, UniProt Q00987); test: Displacement of p53 from MDM2 in human U87MG cells incubated for 10 mins by sandwich ELISA method; format: cell-based
E3 ubiquitin-protein ligase Mdm2, sequence (Q00987 whole entry): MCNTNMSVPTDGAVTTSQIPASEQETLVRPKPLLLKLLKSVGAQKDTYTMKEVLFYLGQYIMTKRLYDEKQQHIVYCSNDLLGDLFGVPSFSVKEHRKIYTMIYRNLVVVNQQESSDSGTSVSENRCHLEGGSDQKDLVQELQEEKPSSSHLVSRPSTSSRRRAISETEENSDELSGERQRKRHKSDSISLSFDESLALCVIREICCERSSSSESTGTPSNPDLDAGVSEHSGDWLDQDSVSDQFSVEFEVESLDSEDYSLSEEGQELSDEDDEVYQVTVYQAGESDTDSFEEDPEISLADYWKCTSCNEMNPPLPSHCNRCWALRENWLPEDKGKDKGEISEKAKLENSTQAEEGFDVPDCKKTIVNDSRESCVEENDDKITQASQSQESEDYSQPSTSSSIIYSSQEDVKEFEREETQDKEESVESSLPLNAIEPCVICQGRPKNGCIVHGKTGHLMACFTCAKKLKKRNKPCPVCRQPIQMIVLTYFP

Integrin alpha-V/beta-3, sequence (P05106 27-788 limits assumed): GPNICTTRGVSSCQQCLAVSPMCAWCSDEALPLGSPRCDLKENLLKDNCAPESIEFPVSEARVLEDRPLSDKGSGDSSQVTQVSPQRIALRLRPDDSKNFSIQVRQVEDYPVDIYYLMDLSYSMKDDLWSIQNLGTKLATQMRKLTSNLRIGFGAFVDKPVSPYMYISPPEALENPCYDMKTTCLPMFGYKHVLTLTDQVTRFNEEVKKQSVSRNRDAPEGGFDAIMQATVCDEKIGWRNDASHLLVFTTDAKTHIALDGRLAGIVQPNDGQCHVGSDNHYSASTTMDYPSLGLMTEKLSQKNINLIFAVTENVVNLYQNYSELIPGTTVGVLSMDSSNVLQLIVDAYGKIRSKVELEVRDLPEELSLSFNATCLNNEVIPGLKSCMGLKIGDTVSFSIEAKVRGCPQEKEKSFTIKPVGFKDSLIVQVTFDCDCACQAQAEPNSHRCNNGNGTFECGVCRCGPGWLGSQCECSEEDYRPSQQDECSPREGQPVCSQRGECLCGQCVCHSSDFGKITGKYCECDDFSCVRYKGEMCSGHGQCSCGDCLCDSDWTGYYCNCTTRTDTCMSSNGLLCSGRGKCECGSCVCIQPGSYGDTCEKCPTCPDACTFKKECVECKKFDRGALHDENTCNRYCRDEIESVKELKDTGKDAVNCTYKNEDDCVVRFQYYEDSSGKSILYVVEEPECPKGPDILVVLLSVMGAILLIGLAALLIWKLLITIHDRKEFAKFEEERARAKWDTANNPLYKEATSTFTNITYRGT
Integrin alpha-V/beta-3, sequence (P06756 31-889 limits assumed): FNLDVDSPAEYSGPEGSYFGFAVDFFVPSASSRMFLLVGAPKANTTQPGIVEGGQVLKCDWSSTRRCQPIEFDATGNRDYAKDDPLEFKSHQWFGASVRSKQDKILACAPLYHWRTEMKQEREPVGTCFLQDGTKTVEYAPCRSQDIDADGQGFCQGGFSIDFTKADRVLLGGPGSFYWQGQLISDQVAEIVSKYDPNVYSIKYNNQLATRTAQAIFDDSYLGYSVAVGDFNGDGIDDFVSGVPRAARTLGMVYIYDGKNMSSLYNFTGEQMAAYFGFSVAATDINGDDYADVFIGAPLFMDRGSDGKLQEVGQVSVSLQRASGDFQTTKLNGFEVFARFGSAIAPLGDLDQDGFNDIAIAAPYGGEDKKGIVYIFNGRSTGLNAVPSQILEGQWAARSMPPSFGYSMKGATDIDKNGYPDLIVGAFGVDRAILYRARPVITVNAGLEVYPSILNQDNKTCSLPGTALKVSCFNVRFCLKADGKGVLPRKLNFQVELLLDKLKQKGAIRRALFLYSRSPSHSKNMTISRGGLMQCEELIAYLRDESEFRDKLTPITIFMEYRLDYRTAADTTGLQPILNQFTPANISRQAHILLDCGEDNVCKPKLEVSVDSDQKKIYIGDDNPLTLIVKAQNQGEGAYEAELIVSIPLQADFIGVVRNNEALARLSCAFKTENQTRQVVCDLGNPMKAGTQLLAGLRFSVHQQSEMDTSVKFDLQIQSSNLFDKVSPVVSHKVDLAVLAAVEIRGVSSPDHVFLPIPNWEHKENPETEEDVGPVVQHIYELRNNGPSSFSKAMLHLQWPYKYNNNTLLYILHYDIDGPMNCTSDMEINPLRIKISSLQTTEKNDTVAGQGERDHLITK
Integrin alpha-V/beta-3, sequence (P06756 891-1048 limits assumed): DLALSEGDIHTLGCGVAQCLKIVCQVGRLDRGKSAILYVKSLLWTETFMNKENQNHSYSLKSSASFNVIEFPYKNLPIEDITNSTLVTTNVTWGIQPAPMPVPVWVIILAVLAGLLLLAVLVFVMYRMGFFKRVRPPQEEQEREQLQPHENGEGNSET

Structure (SMILES) | pIC50 (Integrin alpha-V/beta-3) | pIC50 (Integrin alpha-5/beta-1) | pIC50 (Protein Mdm4) | pIC50 [1]
C[C@H](NC(=O)[C@H](CC(=O)O)NC(=O)CNC(=O)c1cccc(NC(=N)N)c1)c1ccccc1 | 9.04 | 7.70 | – | –
COc1ccc(CNC(=O)[C@H](CC(=O)O)NC(=O)CNC(=O)c2cccc(NC(=N)N)c2)cc1 | 8.92 | 7.40 | < 6.00 | –
N=C(N)Nc1cccc(C(=O)NCC(=O)N[C@@H](CC(=O)O)C(=O)NCC(c2ccccc2)c2ccccc2)c1 | 9.04 | 7.66 | – | < 6.00
N=C(N)Nc1cccc(C(=O)NCC(=O)N[C@@H](CC(=O)O)C(=O)NCCc2c[nH]c3ccccc23)c1 | 8.40 | 7.44 | < 6.00 | –
C[C@@H](NC(=O)[C@H](CC(=O)O)NC(=O)CNC(=O)c1cccc(NC(=N)N)c1)c1ccccc1 | 8.80 | 7.35 | – | –

The remaining lines, values ahead:

pIC50 (Integrin alpha-V/beta-3) | pIC50 (Integrin alpha-5/beta-1) | pIC50 (Protein Mdm4) | pIC50 [1] | Structure (SMILES)
8.92 | 7.74 | < 6.00 | – | N=C(N)Nc1cccc(C(=O)NCC(=O)N[C@@H](CC(=O)O)C(=O)NCc2cccc(-c3ccccc3)c2)c1
8.35 | 7.66 | – | – | N=C(N)Nc1cccc(C(=O)NCC(=O)N[C@@H](CC(=O)O)C(=O)Nc2cccc3ccccc23)c1
8.77 | 7.39 | < 6.00 | – | N=C(N)Nc1cccc(C(=O)NCC(=O)N[C@@H](CC(=O)O)C(=O)NCc2ccc(-c3ccccc3)cc2)c1
9.10 | 7.51 | – | < 6.00 | N=C(N)Nc1cccc(C(=O)NCC(=O)N[C@@H](CC(=O)O)C(=O)NCc2ccccc2)c1
